The source of these data is ChEMBL document CHEMBL1153337, “Small molecule antagonists of the gonadotropin-releasing hormone (GnRH) receptor: structure-activity relationships of small heterocyclic groups appended to the 2-phenyl-4-piperazinyl-benzimidazole template” (Bioorg Med Chem Lett, 2009).

The nature of data set [1]: Half life in orchidectomized Sprague-Dawley rat at 1 mg/kg, iv after 1 day. In kind it is ADME, organism-based. Particulars: male, in vivo. Details: dose 1 mg/kg, route intravenous. In outline:
(§1)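 Orchidectomized SD rats, single iv dose of 1 mg/kg in 20% DMSO/PEG 200; one-day PK study.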

Data set [2] is described as follows: AUC (0 to alpha) in orchidectomized Sprague-Dawley rat at 30 mg/kg, po after 1 day. It counts as ADME, organism-based. The conditions noted are these: male, plasma. Details: dose 30 mg/kg, route oral. The method in brief: (§2)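 Orchidectomized SD rats, single oral dose of 30 mg/kg in PEG 400; iv arm 1 mg/kg in 20% DMSO/PEG 200 for bioavailability; one-day PK study.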

The next data set has as its target CYP3A4 (Homo sapiens, UniProt P08684). Description: Inhibition of CYP3A4 at 3 uM. It counts as ADME.
Data set [3] can be described thus: Oral bioavailability in orchidectomized Sprague-Dawley rat at 30 mg/kg after 1 day. It counts as ADME, organism-based. Particulars: male, in vivo. In outline:
as §2

Data set [4] in a line: Clearance in orchidectomized Sprague-Dawley rat at 1 mg/kg, iv after 1 day. It counts as ADME, organism-based. More on the design: dose 1 mg/kg, route intravenous. The conditions noted are these: male, in vivo. In outline: as §1
Data set [5] in a line: Solubility at pH 7.4. It counts as physicochemical. The conditions noted are these: buffer.
Data set [6] deals with Rattus norvegicus. Description: Change in serum leutinizing hormone level in orchidectomized rat at 30 mg/kg, po after 0.5 hrs relative to control. In kind it is functional. The method in brief: (§3)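 Orchidectomized rats (stable elevated LH after testosterone feedback removal), oral gavage 30 mg/kg in PEG 400 vs vehicle cohort, n = 6 per group; serum LH sampled over 24 h, relative LH with t = 0 set to 100; change = treated minus vehicle average.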

Data set [7] deals with T1, Gonadotropin-releasing hormone receptor (Rattus norvegicus, UniProt P30969).
T1 sequence (P30969 whole entry): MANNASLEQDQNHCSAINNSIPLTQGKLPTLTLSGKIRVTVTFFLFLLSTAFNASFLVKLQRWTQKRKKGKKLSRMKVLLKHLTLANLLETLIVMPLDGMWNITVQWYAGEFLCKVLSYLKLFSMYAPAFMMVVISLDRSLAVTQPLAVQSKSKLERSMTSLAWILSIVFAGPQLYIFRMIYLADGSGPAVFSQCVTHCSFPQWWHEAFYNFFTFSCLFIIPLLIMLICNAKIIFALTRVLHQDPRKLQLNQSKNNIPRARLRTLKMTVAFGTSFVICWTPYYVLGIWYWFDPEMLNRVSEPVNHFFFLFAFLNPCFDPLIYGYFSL
Description: Displacement of [125I]-(D-Trp6)-GnRH from rat GnRH receptor. The method in brief:
(§4)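 Competition binding at overexpressed human or rat GnRH receptors against 125I-(D-Trp6)-GnRH; IC50 averaged from two independent experiments run in triplicate.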
A general note: Displacement assays read how much labelled ligand stays bound in the presence of the test substance.

The nature of data set [8]: Reduction in leutinizing hormone release in (D-Trp6)-GnRH-stimulated rat primary pituitary cells by RIA. It counts as functional, cell-based. The conditions noted are these: Pituitary gland cell. The method in brief: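 Primary rat pituitary cells stimulated with (D-Trp6)-GnRH; compound-driven reduction of LH release read as IC50.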
The target in another data set is CYP2D6 (Homo sapiens, UniProt P10635). Description: Inhibition of CYP2D6 at 3 uM. In kind it is ADME.
Data set [9] can be described thus: Metabolic stability in rat liver microsomes assessed as half life. In kind it is ADME, Microsome. On the technique in general: Liver microsomes are vesicles of endoplasmic reticulum, rich in cytochrome P450 enzymes.
Data set [10] concerns Rattus norvegicus. Briefly: Change in serum leutinizing hormone level in orchidectomized rat at 30 mg/kg, po after 2 hrs relative to control. It counts as functional. In outline:
as §3

The subject of data set [11] is Rattus norvegicus. Briefly: Change in serum leutinizing hormone level in orchidectomized rat at 30 mg/kg, po after 6 hrs relative to control. It counts as functional. In outline:
as §3

A short description of data set [12]: Half life in orchidectomized Sprague-Dawley rat at 30 mg/kg, po after 1 day. Details: dose 30 mg/kg, route oral. The conditions noted are these: male, in vivo. It counts as ADME, organism-based. The method in brief: as §2
The target in the next data set is CYP2C9 (Homo sapiens, UniProt P11712). Briefly: Inhibition of CYP2C9 at 3 uM. It counts as ADME.
Data set [13] can be described thus: Volume of distribution at steady state in orchidectomized Sprague-Dawley rat at 1 mg/kg, iv after 1 day. In kind it is ADME, organism-based. More on the design: dose 1 mg/kg, route intravenous. The conditions noted are these: male, in vivo, read-out: Vdss. The method in brief:
as §1

Data set [14] addresses T2, Gonadotropin-releasing hormone receptor (Homo sapiens, UniProt P30968).
T2 sequence (P30968 whole entry): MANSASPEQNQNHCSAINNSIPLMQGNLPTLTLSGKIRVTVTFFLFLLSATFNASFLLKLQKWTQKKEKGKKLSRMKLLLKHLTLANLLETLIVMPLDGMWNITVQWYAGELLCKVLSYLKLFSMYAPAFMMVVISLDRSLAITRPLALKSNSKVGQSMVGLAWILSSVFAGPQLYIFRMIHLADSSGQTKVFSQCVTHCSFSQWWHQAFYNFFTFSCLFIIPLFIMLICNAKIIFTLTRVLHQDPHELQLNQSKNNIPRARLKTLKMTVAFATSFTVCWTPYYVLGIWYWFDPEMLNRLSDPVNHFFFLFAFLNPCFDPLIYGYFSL
Description: Antagonist activity at human recombinant GnRH receptor expressed in HEK293 cells assessed as reduction in (D-Trp6)-GnRH-stimulated IP production by whole cell assay. It counts as functional, cell-based. The method in brief: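 Whole-cell assay, cells stimulated with (D-Trp6)-GnRH; compound-driven reduction of inositol phosphate read as IC50.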

For data set [15], the system named is Rattus norvegicus. Briefly: Change in serum leutinizing hormone level in orchidectomized rat at 30 mg/kg, po after 1 hr relative to control. It counts as functional. In outline:
as §3

Data set [16] has as its system Rattus norvegicus. Description: Change in serum leutinizing hormone level in orchidectomized rat at 30 mg/kg, po after 4 hrs relative to control. It counts as functional. The method in brief: as §3
The target in data set [17] is T2, Gonadotropin-releasing hormone receptor. Briefly: Displacement of [125I]-(D-Trp6)-GnRH from human GnRH receptor. In outline:
as §4

For data set [18], the system named is Rattus norvegicus. Briefly: Change in serum leutinizing hormone level in orchidectomized rat at 30 mg/kg, po after 24 hrs relative to control. In kind it is functional. The method in brief: as §3
Data set [19] is described as follows: Half life in orchidectomized Sprague-Dawley rat at 20 mg/kg, po after 1 day. It counts as ADME, organism-based. More on the design: dose 20 mg/kg, route oral. Particulars: male, in vivo. In outline: (§5)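 Orchidectomized SD rats, single oral dose of 20 mg/kg in 0.4 N HCl/2% TWEEN 80; iv arm 1 mg/kg in 20% DMSO/PEG 200 for bioavailability; one-day PK study.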

Data set [20] deals with Rattus norvegicus. Description: AUC (0 to alpha) in orchidectomized Sprague-Dawley rat at 20 mg/kg, po after 1 day. It counts as ADME, organism-based, Plasma. More on the design: dose 20 mg/kg, route oral. Particulars: in vivo, 24 h. In outline:
as §5

Data set [21] concerns Rattus norvegicus. Description: Oral bioavailability in orchidectomized Sprague-Dawley rat at 20 mg/kg after 1 day. In kind it is ADME, organism-based. The conditions noted are these: in vivo, 24 h. The method in brief:
as §5

Each structure is given as a SMILES string. In brackets after ≈: the same amount, converted by molar mass.

Sequence of CYP3A4 (P08684 whole entry): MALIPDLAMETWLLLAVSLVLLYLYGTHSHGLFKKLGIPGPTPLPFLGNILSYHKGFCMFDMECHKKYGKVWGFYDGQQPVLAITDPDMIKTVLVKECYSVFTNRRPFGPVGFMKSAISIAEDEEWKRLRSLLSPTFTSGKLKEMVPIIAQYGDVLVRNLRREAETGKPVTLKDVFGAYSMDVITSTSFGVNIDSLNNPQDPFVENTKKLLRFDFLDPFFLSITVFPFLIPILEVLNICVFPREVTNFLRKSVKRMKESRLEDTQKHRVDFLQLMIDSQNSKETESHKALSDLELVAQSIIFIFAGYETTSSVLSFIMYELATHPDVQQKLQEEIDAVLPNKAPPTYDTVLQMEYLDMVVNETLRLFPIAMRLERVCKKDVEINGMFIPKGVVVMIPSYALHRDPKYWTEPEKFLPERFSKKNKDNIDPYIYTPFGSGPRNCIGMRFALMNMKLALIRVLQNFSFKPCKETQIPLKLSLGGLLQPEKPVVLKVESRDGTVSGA
Sequence of CYP2D6 (P10635 whole entry): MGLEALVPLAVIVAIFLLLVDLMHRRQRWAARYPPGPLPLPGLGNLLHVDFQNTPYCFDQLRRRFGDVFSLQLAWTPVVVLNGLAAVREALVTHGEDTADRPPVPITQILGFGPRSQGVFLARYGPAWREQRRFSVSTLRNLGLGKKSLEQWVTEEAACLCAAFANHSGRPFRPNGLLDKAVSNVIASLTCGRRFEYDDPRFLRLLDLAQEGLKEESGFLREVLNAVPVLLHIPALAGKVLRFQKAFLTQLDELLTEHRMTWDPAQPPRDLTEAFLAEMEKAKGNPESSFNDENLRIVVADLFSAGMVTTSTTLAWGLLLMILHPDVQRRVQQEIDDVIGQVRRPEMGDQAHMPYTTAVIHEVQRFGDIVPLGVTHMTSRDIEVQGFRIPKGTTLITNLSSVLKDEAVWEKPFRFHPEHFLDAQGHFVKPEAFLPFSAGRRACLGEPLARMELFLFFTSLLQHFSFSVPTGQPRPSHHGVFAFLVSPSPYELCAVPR
Sequence of CYP2C9 (P11712 whole entry): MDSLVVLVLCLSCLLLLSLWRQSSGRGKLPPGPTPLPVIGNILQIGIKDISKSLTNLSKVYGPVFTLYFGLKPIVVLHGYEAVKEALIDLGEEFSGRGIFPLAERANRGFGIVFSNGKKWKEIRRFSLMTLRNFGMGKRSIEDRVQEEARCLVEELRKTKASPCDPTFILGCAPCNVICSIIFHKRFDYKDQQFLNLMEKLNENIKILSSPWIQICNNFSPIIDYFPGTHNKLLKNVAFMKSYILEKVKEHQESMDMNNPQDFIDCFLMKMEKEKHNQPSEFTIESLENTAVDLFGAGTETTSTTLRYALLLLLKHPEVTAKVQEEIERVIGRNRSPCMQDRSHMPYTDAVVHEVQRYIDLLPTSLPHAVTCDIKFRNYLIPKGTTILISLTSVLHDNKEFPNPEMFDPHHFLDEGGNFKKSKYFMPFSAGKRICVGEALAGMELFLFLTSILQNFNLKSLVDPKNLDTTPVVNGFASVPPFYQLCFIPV

Regarding `CCn1cnc(CN2CCN(c3cccc4[nH]c(-c5ccc(C(C)(C)C)cc5)nc34)CC2)c1C`, the half-life (usually the time needed for the level to fall by half in the phase considered) in data set [1] was 18 min; in [9], 21 min; in data set [12], 222 min. Further, in [2], the AUC (as a rule, the area under the concentration-time curve, a measure of exposure) at 24 h was found to be 3440 ng·h/mL. Further, the inhibition (usually the change of the read-out against control, counted positive when it falls) at 3 µM at CYP3A4 is 73%; on CYP2D6, 14%; on CYP2C9, 27%. Further, the bioavailability – broadly, the share of a dose that reaches the circulation, judged against a reference dose that is usually intravenous – in [3] is 93%. In addition, the clearance (usually the rate of elimination divided by the concentration) in data set [4] amounted to 134 mL/min/kg. For the same compound, the solubility – broadly, the dissolved amount per volume that the medium holds – in data set [5] was greater than 100 µg/mL. Also, the Activity with Rattus norvegicus [6] was -0.2; in the data set with Rattus norvegicus [10], -52.8; in the data set on Rattus norvegicus [11], -32.3; in the data set on Rattus norvegicus [15] it was -18; with Rattus norvegicus [16], 14.5; with Rattus norvegicus [18], -3.5. Moreover, the IC50 – broadly, the concentration that gives 50% inhibition – came to 24 nM in [7], 200 nM in data set [8], 14 nM in data set [14] and 7 nM in [17]. In data set [13], the Vd worked out at 2.7 L/kg.

With `CCCn1cc(CN2CCN(c3cccc4[nH]c(-c5ccc(C(C)(C)C)cc5)nc34)CC2)nc1C`, the half-life in [19] was 174 min; in data set [1] it was 54 min; in [9], 25 min. The inhibition at 3 µM came to 85% against CYP3A4, 13% at CYP2D6 and 19% against CYP2C9. This compound displayed an AUC in the data set on Rattus norvegicus [20] of 3830 ng·h/mL. The solubility in data set [5] worked out at 55 µg/mL (≈ 117 µM). Moreover, the F with Rattus norvegicus [21] was 100%. Besides, the IC50 in data set [7] stood at 41 nM; in data set [8], 240 nM; in data set [14], 43 nM; in data set [17] it was 18 nM. For the same compound, the Vd in data set [13] stood at 0.2 L/kg.
